Bounds are passed on as bounds.

Drawing on ChEMBL document CHEMBL4422659, “Discovery of novel 4-phenyl-2-(pyrrolidinyl)nicotinamide derivatives as potent Nav1.1 activators” (Bioorg Med Chem Lett, 2019), this text covers Activity, chromatographic logD and solubility for twelve molecules.

Data set [1] has as its target Sodium channel protein type 1 subunit alpha (Homo sapiens) (UniProt P35498). Kind of data set: Activation of human Nav1.1 expressed in T-Rex-CHO cells assessed as change in decay time constant of channel currents at 10 uM at holding potential of -120 mV by automated patch-clamp electrophysiology assay relative to control. Format: cell-based. A digest of the protocol:
(§1)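 Human Nav1.1 stably expressed in CHO cells; inactivation current decay time constant (tau) measured on IonWorks automated patch platform; tau given as % of control; mean of N=5 unless noted, standard deviation reported.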

Data set [2] shares this target. Kind of data set: Activation of human Nav1.1 expressed in T-Rex-CHO cells assessed as change in decay time constant of channel currents at 3 uM at holding potential of -120 mV by automated patch-clamp electrophysiology assay relative to control. Format: cell-based. The method in brief: as §1
Data set [3] shares this target. Kind of data set: Activation of human Nav1.1 expressed in T-Rex-CHO cells assessed as change in decay time constant of channel currents at 0.3 uM by Q-patch assay relative to control. Type of data set: cell-based. The method in brief:
(§2)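 Human Nav1.1 in CHO cells, Q-patch automated patch clamp; current decay time constant (tau) and top current ratio expressed as % of control; mean of N=4 unless noted, standard deviation reported.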

Data set [4] has the same target. Kind of data set: Activation of human Nav1.1 expressed in T-Rex-CHO cells assessed as change in decay time constant of channel currents at 1 uM at holding potential of -120 mV by automated patch-clamp electrophysiology assay relative to control. Type of data set: cell-based. The method in brief: as §1
For data set [5] the target is unchanged. Kind of data set: Activation of human Nav1.1 expressed in T-Rex-CHO cells assessed as change in decay time constant of channel currents at 1 uM by Q-patch assay relative to control. Format: cell-based. The method in brief:
as §2

The target is the same in data set [6]. Kind of data set: Activation of human Nav1.1 expressed in T-Rex-CHO cells assessed as change in decay time constant of channel currents at 0.03 uM by Q-patch assay relative to control. Type of data set: cell-based. A digest of the protocol: as §2
Data set [7] shares this target. Kind of data set: Activation of human Nav1.1 expressed in T-Rex-CHO cells assessed as change in decay time constant of channel currents at 0.3 uM at holding potential of -120 mV by automated patch-clamp electrophysiology assay relative to control. Format: cell-based. A digest of the protocol: as §1
For data set [8] the target is unchanged. Kind of data set: Activation of human Nav1.1 expressed in T-Rex-CHO cells assessed as change in decay time constant of channel currents at 0.1 uM by Q-patch assay relative to control. Type of data set: cell-based. A digest of the protocol:
as §2

For data set [9] the target is unchanged. Kind of data set: Activation of human Nav1.1 expressed in T-Rex-CHO cells assessed as change in decay time constant of channel currents at 10 uM by Q-patch assay relative to control. Type of data set: cell-based. The method in brief:
as §2

Data set [10] shares this target. Kind of data set: Activation of human Nav1.1 expressed in T-Rex-CHO cells assessed as change in top peak current at 10 uM by Q-patch assay relative to control. Type of data set: cell-based. A digest of the protocol:
as §2

The target is the same in data set [11]. Kind of data set: Activation of human Nav1.1 expressed in T-Rex-CHO cells assessed as change in top peak current at 3 uM by Q-patch assay relative to control. Format: cell-based. The method in brief:
as §2

Data set [12] shares this target. Kind of data set: Activation of human Nav1.1 expressed in T-Rex-CHO cells assessed as change in decay time constant of channel currents at 3 uM by Q-patch assay relative to control. Format: cell-based. The method in brief:
as §2

The target is the same in data set [13]. Kind of data set: Activation of human Nav1.1 expressed in T-Rex-CHO cells assessed as change in top peak current at 1 uM by Q-patch assay relative to control. Type of data set: cell-based. A digest of the protocol: as §2
The nature of data set [14]: 1-octanol/water partition co-efficient, log D of the compound at pH 7.4 by chromatographic analysis. Type of data set: physicochemical.
Data set [15] in a line: Aqueous solubility of compound at pH 6.8 by UV absorbance method. Format: physicochemical. Particulars: buffer. A digest of the protocol:
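Solubility determined at pH 6.8.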

For data set [16], the target named is Sodium channel protein type 1 subunit alpha (Homo sapiens) (UniProt P35498). Kind of data set: Activation of human Nav1.1 expressed in T-Rex-CHO cells assessed as change in decay time constant of channel currents at 30 uM at holding potential of -120 mV by automated patch-clamp electrophysiology assay relative to control. Type of data set: cell-based. A digest of the protocol:
as §1

With `CC(C)c1ccc(NC(=O)c2c(-c3ccc(Cl)cc3)ncnc2N2CCCCC2)cn1`, the values for the Activity in data set [1] and in data set [2] were 105% and 110%, respectively.
Consider `CC(C)c1ccc(NC(=O)c2c(-c3ccccc3)ncnc2N2CC[C@H](F)C2)cn1`, for which the Activity amounted to 255% in data set [3], 102% in [4], 332% in [5] and 302% in data set [2].
Consider `CC(C)c1ccc(NC(=O)c2c(-c3ccc(Cl)cc3)ncnc2N2CCC(F)(F)C2)cn1`, for which the Activity came out at 131% in [1] and 184% in [2].
In the case of `CC(C)c1ccc(NC(=O)c2c(-c3cc(F)ccc3F)ncnc2N2CC[C@H](F)C2)cn1`, the Activity in data set [6] was found to be 124%; in [3], 853%; in data set [7], 135%; in data set [4] it was 260%; in data set [8], 193%; in [5], 1900%. In data set [2], the Activity stood at 714%.
Consider `CC(C)c1ccc(NC(=O)c2c(-c3ccccc3F)ncnc2N2CC[C@H](F)C2)cn1`, for which the Activity was 711% in [3], 135% in [4], 1400% in [5] and 391% in [2].
As for `CCN(CC)c1ncnc(-c2ccc(Cl)cc2)c1C(=O)Nc1ccc(C(C)C)nc1`, the figures for the Activity in data set [1] and in data set [2] were 74% and 96%, respectively.
In the case of `CC(C)c1ccc(NC(=O)c2c(-c3ccco3)ncnc2N2CC[C@H](F)C2)cn1`, the figures for the Activity in data set [4] and in [2] were 86% and 98%, respectively.
With `CC(C)c1ccc(NC(=O)c2c(-c3ccc(Cl)cc3)ncnc2N2CCC2)cn1`, the Activity in data set [1] is 90%; in data set [2], 111%.
In the case of `CC(C)c1ccc(NC(=O)c2c(-c3ccc(Cl)cc3)ncnc2N2CCOCC2)cn1`, the Activity in data set [9] is 774%; in [10], 131%; in [11], 115%; in data set [12], 731%; in data set [5] it was 198%; in [13], 113%. Moreover, the Activity in data set [1] turned out to be 370%; in [2], 258%; in [16] it was 555%. In addition, the chromatographic logD in data set [14] is 2.97. Further, the solubility in data set [15] was more than 100 µg/mL.
In the case of `CC(C)c1ccc(NC(=O)c2c(-c3ccc(Cl)cc3)ncnc2N2CC[C@H](F)C2)cn1`, the Activity in data set [3] worked out at 170%; in data set [4], 107%; in data set [5] it was 682%; in [1] it was 342%; in data set [2] it was 257%.
Consider `CC(C)c1ccc(NC(=O)c2c(-c3ccc(Cl)cc3)ncnc2N2CC[C@@H](F)C2)cn1`, for which the figures for the Activity in data set [1] and in data set [2] were 162% and 145%, respectively.
In the same order, the values of `CC(C)c1ccc(NC(=O)c2c(-c3ccc(Cl)cc3)ncnc2N2CCCC2)cn1` are 257% and 140%.
